# Reference: ChEMBL document CHEMBL3792358, “Computer-aided identification of new histone deacetylase 6 selective inhibitor with anti-sepsis activity” (Eur J Med Chem, 2016)
# Calls of active or inactive are those of the source. The rule behind the calls is not given here.
# Key:
# Histone deacetylase [1] = type: cell-based, Homo sapiens; details: hela
# [2] = biological target: Histone deacetylase (Homo sapiens) (UniProt Q13547+O15379+Q9UBN7+Q92769+Q9UQL6+Q8WUI4+Q9BY41+Q96DB2+P56524+Q9UKV0+Q969S8); experiment: Competitive inhibition of HDAC in human HeLa cells using Boc-acetyl-lysine-AMC as substrate at 25 to 50 uM incubated for 30 mins in dark by Lineweaver-Burk plot analysis; type: cell-based
# [3] = biological target: T1, Protein deacetylase HDAC6 (Homo sapiens, UniProt Q9UBN7); experiment: Inhibition of recombinant human HDAC6 using Fluor de Lys-SIRT1 as substrate incubated for 15 mins by fluorescence assay
# T1 sequence (Q9UBN7 whole entry): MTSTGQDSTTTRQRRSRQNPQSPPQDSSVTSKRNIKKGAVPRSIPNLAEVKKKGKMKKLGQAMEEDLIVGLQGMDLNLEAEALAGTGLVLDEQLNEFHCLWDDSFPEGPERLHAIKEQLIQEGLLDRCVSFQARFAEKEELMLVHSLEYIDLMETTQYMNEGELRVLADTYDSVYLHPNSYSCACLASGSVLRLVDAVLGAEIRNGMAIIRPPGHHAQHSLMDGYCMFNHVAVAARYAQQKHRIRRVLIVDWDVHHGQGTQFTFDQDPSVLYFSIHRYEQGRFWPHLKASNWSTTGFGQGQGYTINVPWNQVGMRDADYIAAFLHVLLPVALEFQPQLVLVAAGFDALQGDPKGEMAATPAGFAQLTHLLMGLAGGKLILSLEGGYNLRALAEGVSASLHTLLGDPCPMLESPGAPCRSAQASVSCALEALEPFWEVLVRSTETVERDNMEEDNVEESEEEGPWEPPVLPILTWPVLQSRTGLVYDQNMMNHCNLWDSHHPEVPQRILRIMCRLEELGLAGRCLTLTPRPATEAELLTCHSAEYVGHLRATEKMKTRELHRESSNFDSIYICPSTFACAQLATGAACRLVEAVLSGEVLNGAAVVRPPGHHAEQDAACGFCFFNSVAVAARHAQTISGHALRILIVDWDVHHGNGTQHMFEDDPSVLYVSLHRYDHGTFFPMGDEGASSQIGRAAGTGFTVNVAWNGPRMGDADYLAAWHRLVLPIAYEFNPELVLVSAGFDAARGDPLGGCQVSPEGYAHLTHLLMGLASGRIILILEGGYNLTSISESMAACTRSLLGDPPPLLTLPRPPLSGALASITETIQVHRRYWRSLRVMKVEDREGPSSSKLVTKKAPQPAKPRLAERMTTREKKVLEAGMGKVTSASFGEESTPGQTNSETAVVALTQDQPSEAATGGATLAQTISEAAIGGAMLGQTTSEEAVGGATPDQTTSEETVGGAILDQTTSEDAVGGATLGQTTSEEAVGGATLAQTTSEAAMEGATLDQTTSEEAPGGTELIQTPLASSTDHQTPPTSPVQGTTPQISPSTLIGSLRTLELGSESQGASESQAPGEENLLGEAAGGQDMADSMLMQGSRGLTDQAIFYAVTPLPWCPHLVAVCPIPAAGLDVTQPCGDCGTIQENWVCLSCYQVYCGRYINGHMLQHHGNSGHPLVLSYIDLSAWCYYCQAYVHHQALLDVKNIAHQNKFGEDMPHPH
# Mus musculus [4] = experiment: Antiinflammatory activity in ICR mouse model of LPS-induced endotoxemia assessed as inhibition of LPS-induced IL-6 mRNA expression in liver at 10 mg/kg, ip administered 2 hrs before and immediately after LPS injection by RT-PCR method; type: functional, organism-based
# In short: (§1)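 Male ICR mice (27–29 g) given LPS; drug i.p. in 5% DMSO/saline 2 h before and immediately after LPS. Liver collected 6 h after LPS. Total RNA extracted and reverse-transcribed to cDNA; TNF-α and IL-6 mRNA measured by real-time RT-PCR relative to vehicle control.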
# Histone deacetylase 11 = biological target: T2, Histone deacetylase 11 (Homo sapiens, UniProt Q96DB2); experiment: Inhibition of human recombinant N-terminal His-tagged HDAC11 (1 to 347 residues) expressed in insect cells/baculovirus expression system using RHK-K(Ac)-AMC as substrate by fluorescence assay
# T2 sequence (Q96DB2 whole entry): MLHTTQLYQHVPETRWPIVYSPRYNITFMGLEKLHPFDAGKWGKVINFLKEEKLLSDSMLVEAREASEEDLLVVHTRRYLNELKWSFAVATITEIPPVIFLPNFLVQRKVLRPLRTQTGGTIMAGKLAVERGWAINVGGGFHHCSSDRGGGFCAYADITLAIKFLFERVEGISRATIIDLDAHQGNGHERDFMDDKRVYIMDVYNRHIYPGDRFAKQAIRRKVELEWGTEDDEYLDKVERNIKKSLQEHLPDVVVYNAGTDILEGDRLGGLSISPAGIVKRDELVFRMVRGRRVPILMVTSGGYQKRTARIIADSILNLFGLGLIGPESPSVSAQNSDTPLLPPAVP
# RAW264.7 [5] = experiment: Antiinflammatory activity in mouse RAW264.7 cells assessed as inhibition of LPS-induced IL-6 production at 0.5 to 2.5 uM relative to control; type: functional
# Histone deacetylase 9 = Histone deacetylase 9 (Homo sapiens, UniProt Q9UKV0); experiment: Inhibition of human recombinant HDAC9 using trifluoroacetyl lysine as substrate
# Histone deacetylase 5 = Histone deacetylase 5 (Homo sapiens, UniProt Q9UQL6); experiment: Inhibition of human recombinant C-terminal His-tagged HDAC5 (657 to 1123 residues) expressed in insect cells using Boc-K(TFA)-AMC as substrate incubated for 60 mins by fluorescence assay
# Mus musculus [6] = experiment: Antiinflammatory activity in ICR mouse model of LPS-induced endotoxemia assessed as inhibition of LPS-induced TNF-alpha mRNA expression in liver at 10 mg/kg, ip administered 2 hrs before and immediately after LPS injection by RT-PCR method; type: functional, organism-based
# In short: as §1
# Histone deacetylase 1 [7] = biological target: T3, Histone deacetylase 1 (Homo sapiens, UniProt Q13547); details: HeLa, 10 uM
# RAW264.7 [8] = experiment: Antiinflammatory activity in mouse RAW264.7 cells assessed as inhibition of LPS-induced NO production at 0.5 to 2.5 uM relative to control; type: functional
# HeLa = experiment: Cytotoxicity against human HeLa cells by MTS assay; type: cell-based
# Histone deacetylase 4 = Histone deacetylase 4 (Homo sapiens, UniProt P56524); experiment: Inhibition of human recombinant N-terminal GST-tagged C-terminal His-tagged HDAC4 (627 to 1084 residues) expressed in insect cells using Boc-K(TFA)-AMC as substrate incubated for 60 mins by fluorescence assay
# Histone deacetylase 1 [9] = biological target: T3, Histone deacetylase 1
# [10] = biological target: T1, Protein deacetylase HDAC6; experiment: Inhibition of full length human recombinant N-terminal GST-tagged HDAC6 (1 to 1215 residues) expressed in sf9 cells using RHK-K(Ac)-AMC as substrate incubated for 90 mins by fluorescence assay
# Histone deacetylase 1 [11] = biological target: T3, Histone deacetylase 1; experiment: Inhibition of full length human recombinant C-terminal FLAG-His-tagged HDAC1 (1 to 482 residues) expressed in Sf21 cells using RHK-K(Ac)-AMC as substrate incubated for 60 mins by fluorescence assay
# [12] = biological target: Histone deacetylase 3/Nuclear receptor corepressor 2 (HDAC3/NCoR2) (Homo sapiens, UniProt O15379); type: cell-based
# Histone deacetylase 2 = Histone deacetylase 2 (Homo sapiens, UniProt Q92769); experiment: Inhibition of full length human recombinant C-terminal GST-tagged HDAC2 (1 to 488 residues) expressed in insect cells using RHK-K(Ac)-AMC as substrate incubated for 60 mins by fluorescence assay
# [13] = biological target: T4, Polyamine deacetylase HDAC10 (Homo sapiens, UniProt Q969S8); experiment: Inhibition of human recombinant HDAC10 using RHK-K(Ac)-AMC as substrate
# T4 sequence (Q969S8 whole entry): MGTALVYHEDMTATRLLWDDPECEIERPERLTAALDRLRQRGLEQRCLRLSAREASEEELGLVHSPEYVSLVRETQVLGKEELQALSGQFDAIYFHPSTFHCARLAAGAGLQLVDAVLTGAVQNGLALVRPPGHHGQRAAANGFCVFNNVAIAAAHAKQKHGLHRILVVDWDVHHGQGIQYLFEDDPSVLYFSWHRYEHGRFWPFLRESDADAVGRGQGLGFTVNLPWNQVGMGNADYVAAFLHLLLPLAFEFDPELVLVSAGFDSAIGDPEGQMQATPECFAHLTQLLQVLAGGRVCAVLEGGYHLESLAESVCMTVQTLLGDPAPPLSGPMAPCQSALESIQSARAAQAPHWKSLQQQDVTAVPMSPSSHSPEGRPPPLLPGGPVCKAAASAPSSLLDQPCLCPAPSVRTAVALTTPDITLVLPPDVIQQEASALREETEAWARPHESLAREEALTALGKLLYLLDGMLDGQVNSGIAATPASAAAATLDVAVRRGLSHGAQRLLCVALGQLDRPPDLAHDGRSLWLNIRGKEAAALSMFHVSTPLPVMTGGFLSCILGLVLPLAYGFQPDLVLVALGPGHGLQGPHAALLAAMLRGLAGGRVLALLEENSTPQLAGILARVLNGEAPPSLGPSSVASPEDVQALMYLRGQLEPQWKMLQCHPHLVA
# Mus musculus [14] = experiment: Anti-sepsis activity in ICR mouse model of LPS-induced endotoxemia assessed as increase in survival rate at 20 mg/kg, ip administered 2 hrs before and immediately after LPS injection measured up to 10 days; type: functional
# In short: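 Male ICR mice (27–29 g), LPS from E. coli O111:B4. Dosing was i.p. in vehicle (5% DMSO in saline) at 5, 10 or 20 mg/kg, given 2 h before and immediately after LPS. Groups were vehicle control, LPS, and LPS plus drug. Survival was followed up to 10 days and compared by log-rank analysis.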
# Histone deacetylase [15] = experiment: Inhibition of HDAC in human HeLa cells using Boc-acetyl-lysine-AMC as substrate incubated for 24 hrs by fluorometric assay; type: cell-based
# Histone deacetylase 8 = biological target: T5, Histone deacetylase 8 (Homo sapiens, UniProt Q9BY41); experiment: Inhibition of human recombinant C-terminal His-tagged HDAC8 (1 to 377 residues) expressed in insect cells using RHK-K(Ac)-K(Ac)-AMC as substrate incubated for 60 mins by fluorescence assay
# T5 sequence (Q9BY41 whole entry): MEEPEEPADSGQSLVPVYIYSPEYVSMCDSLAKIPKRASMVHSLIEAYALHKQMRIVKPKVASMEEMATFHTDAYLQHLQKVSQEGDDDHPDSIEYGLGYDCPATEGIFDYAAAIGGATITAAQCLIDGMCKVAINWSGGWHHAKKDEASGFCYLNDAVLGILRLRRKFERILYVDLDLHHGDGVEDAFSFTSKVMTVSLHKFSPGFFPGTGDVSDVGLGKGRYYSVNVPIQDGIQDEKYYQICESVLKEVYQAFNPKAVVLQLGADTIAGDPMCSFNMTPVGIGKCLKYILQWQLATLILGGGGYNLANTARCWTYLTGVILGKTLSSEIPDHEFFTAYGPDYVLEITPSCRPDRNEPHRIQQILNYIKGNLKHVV
# RAW264.7 [16] = experiment: Antiinflammatory activity in mouse RAW264.7 cells assessed as inhibition of LPS-induced TNF-alpha production at 0.5 to 2.5 uM relative to control; type: functional
# Histone deacetylase 7 = biological target: T6, Histone deacetylase 7 (Homo sapiens, UniProt Q8WUI4); experiment: Inhibition of human recombinant N-terminal GST-tagged HDAC7 (518 to 991 residues) expressed in insect cells using Boc-K(TFA)-AMC as substrate incubated for 60 mins by fluorescence assay
# T6 sequence (Q8WUI4 whole entry): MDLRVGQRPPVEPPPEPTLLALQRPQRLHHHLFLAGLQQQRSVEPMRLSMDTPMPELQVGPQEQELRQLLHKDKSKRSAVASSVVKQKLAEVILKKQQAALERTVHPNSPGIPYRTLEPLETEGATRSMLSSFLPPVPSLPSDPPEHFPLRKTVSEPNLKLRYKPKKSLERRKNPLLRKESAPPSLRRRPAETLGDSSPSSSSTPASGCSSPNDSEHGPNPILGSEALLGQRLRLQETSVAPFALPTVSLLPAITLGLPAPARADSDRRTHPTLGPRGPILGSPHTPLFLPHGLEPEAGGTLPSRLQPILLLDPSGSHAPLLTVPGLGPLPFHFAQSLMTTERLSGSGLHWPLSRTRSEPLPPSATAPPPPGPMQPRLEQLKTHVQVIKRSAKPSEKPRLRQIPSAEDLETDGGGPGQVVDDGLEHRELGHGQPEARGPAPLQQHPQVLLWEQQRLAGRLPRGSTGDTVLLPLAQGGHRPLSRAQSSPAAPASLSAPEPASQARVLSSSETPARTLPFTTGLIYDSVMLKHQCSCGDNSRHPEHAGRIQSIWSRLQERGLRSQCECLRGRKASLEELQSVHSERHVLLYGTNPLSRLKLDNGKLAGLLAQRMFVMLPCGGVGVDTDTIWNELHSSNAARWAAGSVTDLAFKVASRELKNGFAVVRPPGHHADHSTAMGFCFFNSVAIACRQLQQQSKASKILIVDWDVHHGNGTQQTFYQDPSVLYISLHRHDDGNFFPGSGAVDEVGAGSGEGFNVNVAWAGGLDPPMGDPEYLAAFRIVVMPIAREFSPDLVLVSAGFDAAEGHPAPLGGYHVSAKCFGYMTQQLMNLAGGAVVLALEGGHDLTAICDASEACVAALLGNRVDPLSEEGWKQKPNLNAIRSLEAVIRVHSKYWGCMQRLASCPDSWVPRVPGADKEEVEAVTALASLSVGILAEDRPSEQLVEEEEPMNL
# T3 sequence (Q13547 whole entry): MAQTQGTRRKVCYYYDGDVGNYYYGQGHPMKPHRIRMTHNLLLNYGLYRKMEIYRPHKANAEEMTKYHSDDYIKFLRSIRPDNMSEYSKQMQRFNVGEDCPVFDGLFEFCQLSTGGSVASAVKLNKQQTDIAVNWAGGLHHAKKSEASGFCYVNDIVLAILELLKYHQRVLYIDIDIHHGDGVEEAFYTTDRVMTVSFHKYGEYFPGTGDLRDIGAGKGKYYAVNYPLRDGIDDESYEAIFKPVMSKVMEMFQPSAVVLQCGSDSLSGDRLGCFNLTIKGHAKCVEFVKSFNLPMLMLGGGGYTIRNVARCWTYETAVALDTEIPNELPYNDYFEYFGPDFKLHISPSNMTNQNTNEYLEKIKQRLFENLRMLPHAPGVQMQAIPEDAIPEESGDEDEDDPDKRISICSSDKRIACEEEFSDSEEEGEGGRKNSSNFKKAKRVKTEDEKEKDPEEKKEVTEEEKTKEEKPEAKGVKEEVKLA
# Histone deacetylase 2, sequence (Q92769 whole entry, the tested form may be a part): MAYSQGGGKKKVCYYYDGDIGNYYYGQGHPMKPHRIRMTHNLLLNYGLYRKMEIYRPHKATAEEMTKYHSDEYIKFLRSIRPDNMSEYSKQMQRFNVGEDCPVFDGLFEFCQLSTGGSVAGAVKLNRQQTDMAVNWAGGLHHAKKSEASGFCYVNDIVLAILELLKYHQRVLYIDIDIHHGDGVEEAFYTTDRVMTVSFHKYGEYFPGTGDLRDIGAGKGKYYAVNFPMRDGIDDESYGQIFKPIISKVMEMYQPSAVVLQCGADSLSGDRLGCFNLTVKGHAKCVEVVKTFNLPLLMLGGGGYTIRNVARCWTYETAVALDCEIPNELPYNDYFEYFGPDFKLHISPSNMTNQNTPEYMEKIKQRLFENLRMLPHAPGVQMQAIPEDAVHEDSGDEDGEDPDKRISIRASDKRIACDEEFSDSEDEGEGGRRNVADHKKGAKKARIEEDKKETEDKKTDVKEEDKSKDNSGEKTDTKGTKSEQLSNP
# Histone deacetylase 9, sequence (Q9UKV0 whole entry, the tested form may be a part): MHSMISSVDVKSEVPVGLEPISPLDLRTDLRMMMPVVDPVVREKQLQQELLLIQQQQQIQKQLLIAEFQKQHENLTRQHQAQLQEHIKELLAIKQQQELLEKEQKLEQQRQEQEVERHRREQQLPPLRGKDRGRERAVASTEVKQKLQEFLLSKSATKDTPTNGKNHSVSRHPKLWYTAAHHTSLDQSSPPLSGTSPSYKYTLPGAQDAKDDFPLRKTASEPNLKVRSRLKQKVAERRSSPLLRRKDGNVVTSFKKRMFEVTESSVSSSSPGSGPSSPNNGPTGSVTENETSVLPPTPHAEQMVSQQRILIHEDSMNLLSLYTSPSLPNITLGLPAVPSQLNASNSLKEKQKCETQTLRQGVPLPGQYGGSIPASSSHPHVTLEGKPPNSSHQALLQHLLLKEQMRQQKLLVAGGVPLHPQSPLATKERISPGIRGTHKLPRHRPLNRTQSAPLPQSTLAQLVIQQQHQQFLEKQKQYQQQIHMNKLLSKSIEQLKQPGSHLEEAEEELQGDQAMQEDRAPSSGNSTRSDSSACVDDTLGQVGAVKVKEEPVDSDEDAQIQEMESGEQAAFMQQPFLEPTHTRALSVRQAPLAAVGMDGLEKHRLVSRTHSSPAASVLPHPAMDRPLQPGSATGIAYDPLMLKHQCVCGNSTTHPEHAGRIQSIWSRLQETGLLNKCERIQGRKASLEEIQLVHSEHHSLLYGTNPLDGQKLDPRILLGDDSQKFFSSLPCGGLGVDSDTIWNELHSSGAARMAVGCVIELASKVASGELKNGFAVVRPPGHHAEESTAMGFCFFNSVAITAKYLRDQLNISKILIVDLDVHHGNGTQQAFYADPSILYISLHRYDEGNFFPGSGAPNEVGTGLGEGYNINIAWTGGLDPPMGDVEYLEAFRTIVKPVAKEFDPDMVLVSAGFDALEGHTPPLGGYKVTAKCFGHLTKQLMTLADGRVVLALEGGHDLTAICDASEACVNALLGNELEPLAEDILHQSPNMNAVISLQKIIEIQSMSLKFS
# Histone deacetylase 5, sequence (Q9UQL6 whole entry, the tested form may be a part): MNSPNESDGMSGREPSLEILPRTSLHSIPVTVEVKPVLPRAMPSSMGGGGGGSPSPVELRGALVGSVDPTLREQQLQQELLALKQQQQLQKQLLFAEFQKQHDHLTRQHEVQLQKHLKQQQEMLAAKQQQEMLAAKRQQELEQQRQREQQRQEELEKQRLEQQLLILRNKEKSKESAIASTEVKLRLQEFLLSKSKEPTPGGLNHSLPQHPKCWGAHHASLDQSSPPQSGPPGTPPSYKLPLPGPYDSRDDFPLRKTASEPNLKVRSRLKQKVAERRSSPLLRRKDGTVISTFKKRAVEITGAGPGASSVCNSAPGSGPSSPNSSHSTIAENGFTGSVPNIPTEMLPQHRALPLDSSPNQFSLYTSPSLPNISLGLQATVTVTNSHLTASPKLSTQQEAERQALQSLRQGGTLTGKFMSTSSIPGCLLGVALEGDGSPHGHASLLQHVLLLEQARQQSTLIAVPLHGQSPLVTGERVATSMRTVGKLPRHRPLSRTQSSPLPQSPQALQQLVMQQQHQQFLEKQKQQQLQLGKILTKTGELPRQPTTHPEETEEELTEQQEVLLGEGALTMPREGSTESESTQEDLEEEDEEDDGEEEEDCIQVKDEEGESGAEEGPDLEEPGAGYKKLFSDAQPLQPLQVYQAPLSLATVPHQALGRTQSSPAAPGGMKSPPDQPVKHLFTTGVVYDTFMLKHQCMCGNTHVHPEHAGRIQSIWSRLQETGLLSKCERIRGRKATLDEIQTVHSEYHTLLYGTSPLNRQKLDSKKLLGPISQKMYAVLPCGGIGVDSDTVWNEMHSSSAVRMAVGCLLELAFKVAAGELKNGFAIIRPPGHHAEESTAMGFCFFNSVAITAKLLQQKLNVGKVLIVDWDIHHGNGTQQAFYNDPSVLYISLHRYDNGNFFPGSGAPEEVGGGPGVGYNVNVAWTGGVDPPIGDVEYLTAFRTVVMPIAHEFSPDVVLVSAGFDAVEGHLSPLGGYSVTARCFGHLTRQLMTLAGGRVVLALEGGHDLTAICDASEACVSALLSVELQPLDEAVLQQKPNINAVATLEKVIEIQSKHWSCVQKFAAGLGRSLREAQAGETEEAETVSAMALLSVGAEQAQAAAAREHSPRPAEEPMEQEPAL
# Histone deacetylase 4, sequence (P56524 whole entry, the tested form may be a part): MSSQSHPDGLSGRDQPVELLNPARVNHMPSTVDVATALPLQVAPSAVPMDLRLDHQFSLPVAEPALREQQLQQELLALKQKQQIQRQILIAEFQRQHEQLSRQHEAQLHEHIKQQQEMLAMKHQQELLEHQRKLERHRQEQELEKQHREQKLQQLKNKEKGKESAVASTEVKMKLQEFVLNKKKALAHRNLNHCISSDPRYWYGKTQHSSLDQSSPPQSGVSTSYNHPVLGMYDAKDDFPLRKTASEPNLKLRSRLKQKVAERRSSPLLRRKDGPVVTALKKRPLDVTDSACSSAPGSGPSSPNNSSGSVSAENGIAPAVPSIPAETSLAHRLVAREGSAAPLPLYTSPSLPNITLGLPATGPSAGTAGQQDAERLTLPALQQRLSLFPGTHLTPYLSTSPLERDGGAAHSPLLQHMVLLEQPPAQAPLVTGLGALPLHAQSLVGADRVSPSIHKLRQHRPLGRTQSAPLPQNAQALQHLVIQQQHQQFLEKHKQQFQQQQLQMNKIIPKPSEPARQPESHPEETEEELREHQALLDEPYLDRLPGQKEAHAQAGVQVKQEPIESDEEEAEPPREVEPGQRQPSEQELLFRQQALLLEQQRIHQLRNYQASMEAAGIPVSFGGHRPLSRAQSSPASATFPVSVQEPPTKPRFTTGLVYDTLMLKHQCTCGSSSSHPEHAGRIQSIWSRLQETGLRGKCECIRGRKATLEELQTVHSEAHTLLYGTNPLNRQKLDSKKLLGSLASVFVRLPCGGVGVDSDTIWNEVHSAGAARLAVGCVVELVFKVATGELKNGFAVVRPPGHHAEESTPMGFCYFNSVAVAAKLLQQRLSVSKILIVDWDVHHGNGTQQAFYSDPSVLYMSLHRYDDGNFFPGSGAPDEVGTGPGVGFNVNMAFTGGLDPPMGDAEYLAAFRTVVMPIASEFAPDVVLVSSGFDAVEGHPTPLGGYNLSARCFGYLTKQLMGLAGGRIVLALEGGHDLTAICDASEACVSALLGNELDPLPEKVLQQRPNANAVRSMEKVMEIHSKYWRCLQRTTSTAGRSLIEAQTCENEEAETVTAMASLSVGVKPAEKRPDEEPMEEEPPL
structure (smiles),measurement,setting,value
O=C(CCS/C=C/c1ccccc1)NO,IC50,Histone deacetylase [1],3.7 µM
Cc1ncsc1CCn1cc(NC(=O)CCS/C=C\c2ccccc2)cn1,IC50,Histone deacetylase [1],29.8 µM
same,inhibition,[2],Active
O=C(CCCc1csc(/C=C/c2ccccc2)n1)NO,IC50,[3],199 nM
same,inhibition,Mus musculus [4],Active
same,IC50,Histone deacetylase 11,32.8 µM
same,inhibition (INH),RAW264.7 [5],50%
same,IC50,Histone deacetylase 9,Not Active
same,IC50,Histone deacetylase [1],1.48 µM
same,IC50,Histone deacetylase 5,26.6 µM
same,inhibition,Mus musculus [6],Active
same,inhibition,Histone deacetylase 1 [7],inactive
same,inhibition (INH),RAW264.7 [8],50%
same,IC50,HeLa,52 µM
same,IC50,Histone deacetylase 4,19.7 µM
same,IC50,Histone deacetylase 1 [9],13.8 µM
same,IC50,[10],567 nM
same,IC50,Histone deacetylase 1 [11],> 10 µM
same,IC50,[12],17.8 µM
same,IC50,Histone deacetylase 2,> 10 µM
same,IC50,[13],78.3 µM
same,Activity,Mus musculus [14],40%
same,IC50,Histone deacetylase [15],0.37 µM
same,IC50,Histone deacetylase 8,1540 nM
same,inhibition (INH),RAW264.7 [16],50%
same,IC50,Histone deacetylase 7,Not Active
O=C(CCS/C=C/c1ccccc1)NCCSCc1ccco1,IC50,Histone deacetylase [1],19.18 µM
same,inhibition,[2],Active
